Test results taken from ChEMBL document CHEMBL4145578, “Protoilludane, Illudalane, and Botryane Sesquiterpenoids from the Endophytic Fungus Phomopsis sp. TJ507A” (J Nat Prod, 2018).

Key:
L02 = assay: Cytotoxicity against human L02 cells assessed as effect on cell viability at 40 uM after 24 hrs by MTT assay; assay type: cell-based; conditions: l02, 24 h
Summary of the method: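 L-02 cells grown in DMEM with 10% FBS at 37 °C and 5% CO2, seeded at 5 × 10^3 cells/well, then settled over 12 h. Compound in DMSO added at 40 μM final (DMSO below 0.4%) for 24 h. MTT (5 mg/mL stock) added for a further 4 h. Formazan dissolved in DMSO and absorbance read at 570 nm.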

[1] = target: Beta-secretase 1 (Homo sapiens) (UniProt P56817); assay: Inhibition of BACE1 (unknown origin) at 0.5 uM using BACE1 substrate measured after 2 hrs by FRET assay relative to control
Beta-secretase 1 (Homo sapiens), sequence (P56817 whole entry): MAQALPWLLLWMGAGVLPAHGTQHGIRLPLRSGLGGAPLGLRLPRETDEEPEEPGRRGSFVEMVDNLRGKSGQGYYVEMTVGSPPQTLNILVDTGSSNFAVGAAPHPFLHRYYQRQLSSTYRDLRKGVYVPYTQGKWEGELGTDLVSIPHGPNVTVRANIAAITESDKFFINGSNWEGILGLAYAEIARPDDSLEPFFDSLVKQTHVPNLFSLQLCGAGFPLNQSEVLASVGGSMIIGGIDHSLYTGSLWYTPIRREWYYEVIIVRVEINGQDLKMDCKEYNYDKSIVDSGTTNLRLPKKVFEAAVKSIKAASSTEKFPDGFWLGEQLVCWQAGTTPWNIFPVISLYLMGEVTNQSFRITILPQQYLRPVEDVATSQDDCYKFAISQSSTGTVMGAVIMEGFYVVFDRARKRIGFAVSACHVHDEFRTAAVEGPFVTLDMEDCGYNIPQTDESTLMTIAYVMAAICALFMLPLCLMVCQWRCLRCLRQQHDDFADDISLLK

inhibition [1] [%]	Compound	Activity (L02)
	CC1=C2[C@H](O)C[C@]2(C)[C@H]2C[C@@](C)(CO)C=C2C1=O	Non-Toxic
	CC1=C2OCC[C@]2(C)[C@H]2CC(C)(C)C=C2C1=O	Non-Toxic
	Cc1c(O)c2c(c(C)c1CCO)C(=O)C(C)(C)[C@@H]2O	Non-Toxic
	CC1=C2CC[C@]2(C)[C@H]2C[C@@](C)(CO)C=C2C1=O	Non-Toxic
	Cc1ccc2c3c1C(=O)OC[C@@]3(C)[C@H](O)C2(C)C	Non-Toxic
	CC1=C2[C@H](O)C[C@]2(C)[C@H]2CC(C)(C)C=C2C1=O	Non-Toxic
	CC1=C2[C@H](O)C[C@]2(C)[C@H]2C[C@](C)(CO)C=C2C1=O	Non-Toxic
	CC(=O)OCCc1c(C)c(O)c2c(c1C)[C@@H](O)C(C)(C)C2	Non-Toxic
	Cc1cc2c(c(C)c1CCO)CC(C)(C)C2	Non-Toxic
	CC1C(=O)C2=CC(C)(C)C[C@]2(O)[C@@]2(C)CCC12 (some centres not stated)	Non-Toxic
	C[C@H]1C(=O)[C@]2(O)CC(C)(C)C[C@@H]2[C@@]2(C)CC[C@@]12O	Non-Toxic
	CC1=C2CC[C@]2(C)[C@@H]2C(=CC(C)(C)[C@H]2O)C1=O	Non-Toxic
	CC1C(=O)C2=CC(C)(C)C[C@]2(O)[C@@]2(C)C[C@@H](O)C12 (some centres not stated)	Non-Toxic
	Cc1cc2c(c(C)c1CCO)C(=O)C(C)(C)C2 [PTEROSIN Z]	Non-Toxic
	CC1=C2CC[C@]2(C)[C@]2(O)C(=CC(C)(C)[C@H]2O)C1=O	Non-Toxic
	Cc1c(O)c2c(c(C)c1CCO)C(=O)C(C)(C)C2 [ONITIN]	Non-Toxic
38.6	C[C@@]1(c2cc(-c3cncnc3)c(F)cc2F)CCSC(N)=N1	
